The record followed here is ChEMBL document CHEMBL1759947, “Synthesis and evaluation of arylquinones as BACE1 inhibitors, β-amyloid peptide aggregation inhibitors, and destabilizers of preformed β-amyloid fibrils” (Bioorg Med Chem Lett, 2011).

Data set [1] can be described thus: Inhibition of amyloid beta (25 to 35) aggregation for 4 days by Thioflavin-T fluorescence assay. The following applies: for pIC50: read-out: IC50. The method in brief: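 Aβ(25–35) dissolved at 1 mM in PBS (stock), diluted, mixed with quinone and held at 37 °C for 4 days; aggregation read by thioflavin-T fluorescence (ex 448/em 483 nm) after subtracting a ThT blank; IC50 derived.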

Data set [2] can be described thus: Induction of amyloid beta (25 to 35) disaggregation after 4 days by Thioflavin-T fluorescence assay. Particulars: for pIC50: read-out: IC50; call rule not given here. In a few lines: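 Aβ(25–35) first held at 37 °C for 4 days to form fibrils, then exposed to quinone for another 4 days at 37 °C; remaining fibrils measured by thioflavin-T fluorescence (ex 448/em 483 nm) with ThT blank subtracted; IC50 derived.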

The target in data set [3] is Beta-secretase 1 (Homo sapiens, UniProt P56817). The data set is described as follows: Inhibition of human recombinant BACE1 preincubated after 1 hr by fluorescence assay.
Beta-secretase 1, sequence (P56817 whole entry): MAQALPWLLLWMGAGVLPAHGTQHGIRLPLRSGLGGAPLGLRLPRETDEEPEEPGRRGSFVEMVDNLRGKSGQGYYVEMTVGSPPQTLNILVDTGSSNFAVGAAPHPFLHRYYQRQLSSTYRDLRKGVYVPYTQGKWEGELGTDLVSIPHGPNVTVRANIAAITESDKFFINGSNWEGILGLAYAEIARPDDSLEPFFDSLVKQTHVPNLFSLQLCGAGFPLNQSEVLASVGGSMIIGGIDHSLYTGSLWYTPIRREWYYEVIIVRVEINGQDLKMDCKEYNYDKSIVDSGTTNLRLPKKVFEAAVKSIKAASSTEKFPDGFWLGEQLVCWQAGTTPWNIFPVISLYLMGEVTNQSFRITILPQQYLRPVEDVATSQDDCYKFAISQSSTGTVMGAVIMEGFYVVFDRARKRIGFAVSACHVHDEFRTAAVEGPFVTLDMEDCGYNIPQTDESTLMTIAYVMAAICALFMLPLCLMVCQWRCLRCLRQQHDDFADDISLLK
Data set [4] has as its system SH-SY5Y. In words: Cytotoxicity against human SH-SY5Y cells up to 20 uM for 24 hrs by MTT assay. It counts as cell-based. The method in brief: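 SH-SY5Y neuroblastoma cells; viability by mitochondrial reduction of MTT to formazan, reported as percent cell death at a single concentration.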

One may read the pIC50 as −log10 of the IC50, conventionally taken in molar units.

SMILES strings stand for the structures. pIC50: −log10 of the molar value.

Turning to `O=C1C=C(c2ccc(O)cc2)C(=O)c2ccccc21`, the IC50 entry in data set [1] and in data set [2] was “Not Active” in each case. Besides, the pIC50 in data set [3] was 5.09. In addition, the Activity entry in data set [4] is recorded as “Non-toxic”.
On to `COc1ccc(C2=CC(=O)c3c(OC)cccc3C2=O)cc1`, for which the negative logarithm of the IC50 (pIC50) in data set [1] is 4.65; in data set [3], 4.95. Moreover, the IC50 result in data set [2] was “Not Active”. In addition, in data set [4], the Activity result is recorded as “Non-toxic”.
As for `COc1ccc(-c2cc(OC(C)=O)cc(-c3ccccc3)c2OC(C)=O)cc1`, the IC50 result in data set [1] and in data set [2] was “Not Active” each time. Besides, the pIC50 in data set [3] is 4.95. For the same molecule, the Activity result in data set [4] was “Non-toxic”.
Turning to `COc1ccc(C2=CC(=O)C=C(c3ccccc3)C2=O)cc1`, the figures for the pIC50 in data set [1], in data set [2] and in data set [3] were 5.02, 5.10 and 4.87, respectively. For the same molecule, the Activity result in data set [4] was “Non-toxic”.
For `O=C1C=C(c2ccccc2)C(=O)C(c2ccccc2)=C1` the same measures were 5.03, 5.05, 4.94 and “Non-toxic”.
Turning to `O=C1C=C(c2ccccc2)C(=O)c2ccccc21`, the IC50 result in data set [1] and in data set [2] was “Not Active” throughout. In addition, the pIC50 in data set [3] is 5.03. For the same molecule, in data set [4], the Activity entry was “Non-toxic”.
As for `O=C1C=C(c2ccc(C(F)(F)F)cc2)C(=O)C=C1c1ccccc1`, the pIC50 in data set [1] is 4.85; in data set [2] it was 4.91; in data set [3] it was 5.19. For the same molecule, in data set [4], the Activity result was “Non-toxic”.
As for `COc1ccc(C2=CC(=O)C=C(c3ccc(F)cc3)C2=O)cc1`, the Activity in data set [4] stood at 62.5%.
The same measure, in the same setting: the result for `COc1ccc(C2=CC(=O)C(c3ccc(F)cc3)=CC2=O)cc1` reads 66.22%.
Same read-out and setting: in the case of `COc1ccc(C2=CC(=O)C(c3ccccc3)=CC2=O)cc1` it was 56.29%.
`O=C1C(c2ccccc2)=CC(=O)c2c(O)cccc21`: the IC50 result in data set [1] and in data set [2] was “Not Active” in each case. In addition, in data set [3], the pIC50 was 4.90. Also, in data set [4], the Activity entry is recorded as “Non-toxic”.
`O=C1C=C(c2ccc(F)cc2)C(=O)C=C1c1ccccc1` gave an Activity in data set [4] of 78.08%.
On to `Oc1cc(-c2ccccc2)c(O)cc1-c1ccccc1`, for which the values for the pIC50 in data set [1], in data set [2] and in data set [3] were less than 4.30, 4.85 and 4.80, respectively. In addition, in data set [4], the Activity entry is reported as “Non-toxic”.
Consider `O=C1C(c2ccc(O)cc2)=CC(=O)c2c(O)cccc21`, for which the IC50 result in data set [1] and in data set [2] was “Not Active” each time. In data set [3], the pIC50 is 4.79. The Activity result in data set [4] is recorded as “Non-toxic”.
In data set [4], `O=C1C=C(c2ccccc2)C(=O)C(c2ccc(C(F)(F)F)cc2)=C1` registered an Activity of 100%.
In the case of `CC(=O)Oc1cc(-c2ccccc2)c(OC(C)=O)c(-c2ccccc2)c1`, the IC50 entry in data set [1] and in data set [2] was “Not Active” each time. The pIC50 in data set [3] is 4.70. Further, the Activity entry in data set [4] is on record as “Non-toxic”.
Regarding `CC(=O)Oc1cc(-c2ccc(C(F)(F)F)cc2)c(OC(C)=O)cc1-c1ccccc1`, the pIC50 in data set [1] and in data set [2] was less than 4.30 in each case. Besides, in data set [4], the Activity result was “Non-toxic”.
Consider `COc1ccc(-c2cc(O)cc(-c3ccccc3)c2O)cc1`, for which the pIC50 was 4.75 in data set [1], 5.08 in data set [2] and 5.04 in data set [3]. In addition, the Activity result in data set [4] is “Non-toxic”.
As for `O=C1C=C(c2ccccc2)C(=O)C=C1c1ccccc1`, the Activity result in data set [4] was “Toxic”.
For the molecule `O=C1C=C(c2ccccc2)C(=O)c2c(O)cccc21`, the IC50 entry in data set [1] and in data set [2] was “Not Active” each time. Besides, the pIC50 in data set [3] is 5.05. Also, the Activity result in data set [4] was “Non-toxic”.
For the molecule `COc1ccc(-c2cc(O)cc(-c3ccccc3)c2OC(C)=O)cc1`, the IC50 entry in data set [1] and in data set [2] was “Not Active” in each case. In addition, the negative-log IC50 (pIC50) in data set [3] is 4.95. Moreover, in data set [4], the Activity entry is on record as “Non-toxic”.
Take `COc1cccc2c1C(=O)C(c1ccc(O)cc1)=CC2=O`: the pIC50 in data set [1] is 4.78; in data set [2], 5.30; in data set [3], 4.99. Besides, the Activity entry in data set [4] was “Non-toxic”.
In the same order, the values of `COc1ccc(C2=CC(=O)C(c3ccc(OC)cc3)=CC2=O)cc1` are 5.20, 5.15, 4.63 and “Non-toxic”.
`COc1ccc(-c2cc(OC(C)=O)c(-c3ccc(OC)cc3)cc2OC(C)=O)cc1`: the IC50 entry in data set [1] was “Not Active”. In addition, the pIC50 in data set [2] was less than 4.30; in data set [3] it was 4.62. Besides, in data set [4], the Activity result was “Non-toxic”.
